# ChEMBL document CHEMBL5532690, “Antitubercular activity of 2-mercaptobenzothiazole derivatives targeting Mycobacterium tuberculosis type II NADH dehydrogenase” (RSC Med Chem, 2024)
# Active and inactive are the calls of the source. No cut-off for these calls is given here.
# Key:
# [1] = tested on: Mycobacterium tuberculosis; experiment: Inhibition of NDH-2 in Mycobacterium tuberculosis transformed with pMV762-Peredox-mCherry assessed as change in NADH/NAD+ ratio at 2.5 ug/ml incubated for 24 hrs by fluorimetric assay; details: dose 2.5 µg/ml
# [2] = tested on: Mycobacterium tuberculosis; experiment: Antitubercular activity against isoniazid-resistant Mycobacterium tuberculosis mc2 8243 measured after 10 days by liquid broth microdilution assay; type: functional; details: mc2 8243, 240 h, time 10 day
# How it was run: (§1)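 Broth microdilution in 7H9 with glycerol, ADS and 0.05% tyloxapol, supplemented with L-methionine, L-leucine (50 mg L−1 each), L-arginine (200 mg L−1) and D-pantothenate (24 mg L−1). Inoculum was diluted to OD600 0.005 (1.0 × 10^6 CFU ml−1) and added to two-fold serial dilutions. After 10 days at 37 °C, MIC was the lowest concentration without visible turbidity.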
# [3] = tested on: Mycobacterium tuberculosis; experiment: Antitubercular activity against rifampicin-resistant Mycobacterium tuberculosis mc2 8247 measured after 10 days by liquid broth microdilution assay; type: functional; details: mc2 8247, 240 h, time 10 day; how it was run: as §1
# [4] = tested on: Mycobacterium tuberculosis; experiment: Antitubercular activity against isoniazid and rifampicin resistant Mycobacterium tuberculosis mc2 8259 measured after 10 days by liquid broth microdilution assay; type: functional; details: mc2 8259, 240 h, time 10 day; how it was run: as §1
# [5] = tested on: Mycobacterium tuberculosis; experiment: Inhibition of NDH-2 in Mycobacterium tuberculosis transformed with pMV762-Peredox-mCherry assessed as change in NADH/NAD+ ratio at 59.16 ug/ml incubated for 24 hrs by fluorimetric assay; details: dose 59.16 µg/ml
# [6] = tested on: Mycobacterium tuberculosis; experiment: Inhibition of NDH-2 in Mycobacterium tuberculosis transformed with pMV762-Peredox-mCherry incubated for 24 hrs by fluorimetric assay
# How it was run: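 Peredox-mCherry reporter Mtb was grown in supplemented 7H9 to OD600 0.4–0.6 and inoculated onto compounds, then held at 37 °C for 24 h. Fluorescence was read at ex 400/em 510 nm and ex 587/em 615 nm. The green/red ratio was taken as NADH/NAD+. Triplicates; one-way ANOVA with Dunnett's test.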
Structure (SMILES),inhibition [1],MIC90 [2] [µg/mL],MIC90 [3] [µg/mL],MIC90 [4] [µg/mL],inhibition [5],inhibition [6]
CC(C)/N=c1\cc2n(-c3ccc(Cl)cc3)c3ccccc3nc-2cc1Nc1ccc(Cl)cc1 [CLOFAZIMINE],inactive,–,–,–,–,–
CO[C@H]1/C=C/O[C@@]2(C)Oc3c(C)c(O)c4c(O)c(c(/C=N/N5CCN(C)CC5)c(O)c4c3C2=O)NC(=O)/C(C)=C\C=C\[C@H](C)[C@H](O)[C@@H](C)[C@@H](O)[C@@H](C)[C@H](OC(C)=O)[C@@H]1C [RIFAMPIN],–,0.12,> 128,> 128,–,–
O=C(CSc1nc2ccccc2c(=O)[nH]1)NC1CCCCC1,–,0.125,0.25,0.125,–,–
O=C(CSc1nc2c(Br)cc(F)cc2s1)NC1CCCCC1,–,8,4,8,–,–
NNC(=O)c1ccncc1 [ISONIAZID],–,> 128,0.25,> 128,–,–
C=C(C)[C@H]1Cc2c(ccc3c2O[C@@H]2COc4cc(OC)c(OC)cc4[C@@H]2C3=O)O1 [ROTENONE],–,–,–,–,Active,–
Cc1cc(C)c2nc(SCC(=O)NC3CCCCC3)sc2c1,–,4,8,4,–,Active
CC(C)c1ccc2nc(SCC(=O)NC3CCCCC3)sc2c1,–,4,4,4,–,Active
